Measurements: the M2OR odorant receptor database
Residue numbers refer to the chain shown, from its start.

What was measured:
Details in all cases: stereoisomer not certain
OR6C65 (Homo sapiens) = target: T1, OR6C65 (Homo sapiens) (UniProt A6NJZ3)
T1 sequence (whole entry): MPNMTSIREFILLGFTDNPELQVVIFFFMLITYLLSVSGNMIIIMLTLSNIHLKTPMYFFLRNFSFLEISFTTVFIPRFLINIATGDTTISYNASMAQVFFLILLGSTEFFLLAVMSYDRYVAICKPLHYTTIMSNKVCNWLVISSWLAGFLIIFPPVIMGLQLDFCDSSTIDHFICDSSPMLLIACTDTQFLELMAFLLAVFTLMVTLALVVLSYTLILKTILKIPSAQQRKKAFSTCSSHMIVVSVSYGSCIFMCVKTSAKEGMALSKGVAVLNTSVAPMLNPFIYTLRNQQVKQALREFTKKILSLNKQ
How it was run: (§1)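 Whether a receptor–molecule pair is responsive (active) rests on the original authors' judgment that its measured signal was statistically different from baseline. Pairs without that judgment are non-responsive (inactive). Sources used varied assay methods, commonly transient luciferase assays in mammalian cell lines.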

OR6C68 (Homo sapiens) = target: T2, OR6C68 (Homo sapiens) (UniProt A6NDL8)
T2 sequence (whole entry): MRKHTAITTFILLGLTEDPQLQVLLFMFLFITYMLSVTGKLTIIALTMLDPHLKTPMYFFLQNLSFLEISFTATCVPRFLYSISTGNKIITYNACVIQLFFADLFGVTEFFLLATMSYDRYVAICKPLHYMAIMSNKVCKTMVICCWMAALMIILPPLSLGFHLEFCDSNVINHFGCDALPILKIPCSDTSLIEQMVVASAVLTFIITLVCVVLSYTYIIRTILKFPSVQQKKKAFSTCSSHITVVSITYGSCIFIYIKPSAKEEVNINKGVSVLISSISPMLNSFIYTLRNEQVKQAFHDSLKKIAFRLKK
How it was run: as §1

OR6C70 (Homo sapiens) = target: T3, OR6C70 (Homo sapiens) (UniProt A6NIJ9)
T3 sequence (whole entry): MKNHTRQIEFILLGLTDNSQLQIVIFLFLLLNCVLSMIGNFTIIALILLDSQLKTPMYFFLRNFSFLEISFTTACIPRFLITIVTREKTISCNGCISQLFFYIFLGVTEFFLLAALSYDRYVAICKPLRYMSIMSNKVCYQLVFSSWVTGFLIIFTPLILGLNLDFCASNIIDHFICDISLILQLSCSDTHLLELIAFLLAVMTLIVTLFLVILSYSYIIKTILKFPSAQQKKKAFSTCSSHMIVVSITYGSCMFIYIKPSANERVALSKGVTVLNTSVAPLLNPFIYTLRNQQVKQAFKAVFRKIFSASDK
How it was run: as §1

OR6C74 (Homo sapiens) = target: T4, OR6C74 (Homo sapiens) (UniProt A6NCV1)
T4 sequence (whole entry): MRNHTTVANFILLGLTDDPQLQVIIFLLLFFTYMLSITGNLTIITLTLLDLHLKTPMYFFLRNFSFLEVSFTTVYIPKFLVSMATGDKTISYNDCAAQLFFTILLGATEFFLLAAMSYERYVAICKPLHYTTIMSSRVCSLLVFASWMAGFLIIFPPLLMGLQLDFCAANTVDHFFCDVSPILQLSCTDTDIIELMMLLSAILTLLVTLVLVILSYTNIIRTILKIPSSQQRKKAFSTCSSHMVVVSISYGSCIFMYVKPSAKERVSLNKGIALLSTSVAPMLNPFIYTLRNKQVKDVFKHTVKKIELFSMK
How it was run: as §1

OR6C75 (Homo sapiens) = target: T5, OR6C75 (Homo sapiens) (UniProt A6NL08)
T5 sequence (whole entry): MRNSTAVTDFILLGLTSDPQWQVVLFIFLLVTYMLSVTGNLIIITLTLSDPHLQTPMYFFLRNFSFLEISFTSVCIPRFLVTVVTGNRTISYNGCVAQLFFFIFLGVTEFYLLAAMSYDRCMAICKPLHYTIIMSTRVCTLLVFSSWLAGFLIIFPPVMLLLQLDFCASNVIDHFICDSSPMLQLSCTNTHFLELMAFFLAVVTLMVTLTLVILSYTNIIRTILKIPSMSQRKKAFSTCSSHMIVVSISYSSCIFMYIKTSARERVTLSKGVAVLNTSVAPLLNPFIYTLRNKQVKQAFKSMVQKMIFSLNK
How it was run: as §1

OR6C76 (Homo sapiens) = target: T6, OR6C76 (Homo sapiens) (UniProt A6NM76)
T6 sequence (whole entry): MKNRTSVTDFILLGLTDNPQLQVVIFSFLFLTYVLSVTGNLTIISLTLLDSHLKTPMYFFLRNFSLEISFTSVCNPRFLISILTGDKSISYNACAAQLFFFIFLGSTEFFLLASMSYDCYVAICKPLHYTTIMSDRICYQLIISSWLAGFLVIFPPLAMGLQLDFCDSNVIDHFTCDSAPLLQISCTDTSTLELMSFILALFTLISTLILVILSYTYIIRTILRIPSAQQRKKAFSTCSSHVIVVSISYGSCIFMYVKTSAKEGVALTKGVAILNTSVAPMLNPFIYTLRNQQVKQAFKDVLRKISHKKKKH
How it was run: as §1

OR6F1 (Homo sapiens) = target: T7, OR6F1 (Homo sapiens) (UniProt Q8NGZ6)
T7 sequence (whole entry): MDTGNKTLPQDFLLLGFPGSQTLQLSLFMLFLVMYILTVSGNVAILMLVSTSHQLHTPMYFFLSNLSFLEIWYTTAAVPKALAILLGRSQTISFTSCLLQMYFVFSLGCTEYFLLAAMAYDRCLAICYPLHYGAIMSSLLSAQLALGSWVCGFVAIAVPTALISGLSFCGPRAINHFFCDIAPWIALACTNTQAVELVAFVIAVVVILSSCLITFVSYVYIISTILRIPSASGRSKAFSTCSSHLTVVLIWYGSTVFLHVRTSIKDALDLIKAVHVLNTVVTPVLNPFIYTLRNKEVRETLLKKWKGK
How it was run: as §1

OR6J1 (Homo sapiens) = target: T8, OR6J1 (Homo sapiens) (UniProt Q8NGC5)
T8 sequence (whole entry): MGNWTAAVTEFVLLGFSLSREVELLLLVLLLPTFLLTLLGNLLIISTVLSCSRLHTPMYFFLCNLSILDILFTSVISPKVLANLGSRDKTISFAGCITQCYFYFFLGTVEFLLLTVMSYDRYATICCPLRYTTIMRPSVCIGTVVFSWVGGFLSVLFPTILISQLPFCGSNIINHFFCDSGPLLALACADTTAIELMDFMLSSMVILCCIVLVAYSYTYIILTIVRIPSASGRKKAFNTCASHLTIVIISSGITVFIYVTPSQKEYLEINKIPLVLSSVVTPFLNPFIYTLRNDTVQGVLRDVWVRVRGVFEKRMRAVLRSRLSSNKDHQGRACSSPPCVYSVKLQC
How it was run: as §1

OR6K2 (Homo sapiens) = target: T9, OR6K2 (Homo sapiens) (UniProt Q8NGY2)
T9 sequence (whole entry): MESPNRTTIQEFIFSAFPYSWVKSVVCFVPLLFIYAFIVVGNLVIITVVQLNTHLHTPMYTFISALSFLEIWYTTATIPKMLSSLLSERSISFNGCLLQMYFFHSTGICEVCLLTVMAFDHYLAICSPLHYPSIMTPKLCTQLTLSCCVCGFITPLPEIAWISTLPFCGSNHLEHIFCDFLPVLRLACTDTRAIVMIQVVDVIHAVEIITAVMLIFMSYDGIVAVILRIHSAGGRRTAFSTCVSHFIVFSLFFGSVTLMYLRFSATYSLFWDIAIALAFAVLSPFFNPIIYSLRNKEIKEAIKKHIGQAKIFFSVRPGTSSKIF
How it was run: as §1

OR6K3 = test system: T10, OR6K3
T10 sequence (whole entry): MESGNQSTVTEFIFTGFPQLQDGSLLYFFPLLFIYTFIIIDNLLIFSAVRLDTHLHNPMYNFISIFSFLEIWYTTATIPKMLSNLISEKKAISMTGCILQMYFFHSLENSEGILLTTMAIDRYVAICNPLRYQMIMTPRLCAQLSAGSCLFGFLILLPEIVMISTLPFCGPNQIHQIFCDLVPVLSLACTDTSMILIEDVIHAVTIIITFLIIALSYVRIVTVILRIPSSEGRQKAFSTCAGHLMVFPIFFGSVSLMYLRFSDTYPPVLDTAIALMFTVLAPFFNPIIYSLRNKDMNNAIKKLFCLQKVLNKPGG
How it was run: as §1

OR6K6 (Homo sapiens) = target: T11, OR6K6 (Homo sapiens) (UniProt Q8NGW6)
T11 sequence (whole entry): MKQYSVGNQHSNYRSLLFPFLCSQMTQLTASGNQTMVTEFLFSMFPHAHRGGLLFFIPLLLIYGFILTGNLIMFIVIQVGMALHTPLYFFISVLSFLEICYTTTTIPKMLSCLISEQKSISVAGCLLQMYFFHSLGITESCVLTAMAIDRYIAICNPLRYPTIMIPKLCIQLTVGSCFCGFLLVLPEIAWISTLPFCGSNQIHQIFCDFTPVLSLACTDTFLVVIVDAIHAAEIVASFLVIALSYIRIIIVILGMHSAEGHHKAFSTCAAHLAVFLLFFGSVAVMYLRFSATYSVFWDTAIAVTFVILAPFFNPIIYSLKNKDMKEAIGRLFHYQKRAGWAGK
How it was run: as §1

OR6M1 (Homo sapiens) = target: T12, OR6M1 (Homo sapiens) (UniProt Q8NGM8)
T12 sequence (whole entry): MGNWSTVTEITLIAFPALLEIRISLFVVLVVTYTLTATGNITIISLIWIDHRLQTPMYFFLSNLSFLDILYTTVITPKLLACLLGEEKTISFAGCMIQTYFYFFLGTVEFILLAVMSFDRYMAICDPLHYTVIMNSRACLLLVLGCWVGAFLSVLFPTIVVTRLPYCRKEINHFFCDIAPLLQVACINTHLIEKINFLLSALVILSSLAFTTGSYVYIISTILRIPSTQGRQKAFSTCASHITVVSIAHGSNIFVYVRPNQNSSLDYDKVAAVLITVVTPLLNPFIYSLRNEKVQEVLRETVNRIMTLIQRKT
How it was run: as §1

OR6M1 R224C = test system: T13, OR6M1 R224C
T13 sequence (whole entry): T12 sequence (whole entry) with R224C
How it was run: as §1

OR6M1 T276K = test system: T14, OR6M1 T276K
T14 sequence (whole entry): T12 sequence (whole entry) with T276K
How it was run: as §1

OR6N1 (Homo sapiens) = target: T15, OR6N1 (Homo sapiens) (UniProt Q8NGY5)
T15 sequence (whole entry): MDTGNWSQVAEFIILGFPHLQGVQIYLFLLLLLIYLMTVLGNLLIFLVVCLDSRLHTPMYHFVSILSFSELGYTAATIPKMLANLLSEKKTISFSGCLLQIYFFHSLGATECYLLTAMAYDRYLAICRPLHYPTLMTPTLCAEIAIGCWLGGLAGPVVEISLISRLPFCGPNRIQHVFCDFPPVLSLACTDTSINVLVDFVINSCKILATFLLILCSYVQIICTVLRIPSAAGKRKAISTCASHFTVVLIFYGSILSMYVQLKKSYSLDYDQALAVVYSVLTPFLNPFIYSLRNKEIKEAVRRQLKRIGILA
How it was run: as §1

OR6N2 (Homo sapiens) = target: T16, OR6N2 (Homo sapiens) (UniProt Q8NGY6)
T16 sequence (whole entry): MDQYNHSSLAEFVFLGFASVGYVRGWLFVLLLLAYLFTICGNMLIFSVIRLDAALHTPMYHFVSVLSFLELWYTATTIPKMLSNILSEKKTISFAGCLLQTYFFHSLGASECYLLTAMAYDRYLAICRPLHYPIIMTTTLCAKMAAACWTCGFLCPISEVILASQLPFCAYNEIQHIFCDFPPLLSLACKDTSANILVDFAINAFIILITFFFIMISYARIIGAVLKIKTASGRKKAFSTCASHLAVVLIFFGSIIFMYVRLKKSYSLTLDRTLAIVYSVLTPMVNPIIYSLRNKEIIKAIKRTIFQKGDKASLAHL
How it was run: as §1

OR6P1 (Homo sapiens) = target: T17, OR6P1 (Homo sapiens) (UniProt Q8NGX9)
T17 sequence (whole entry): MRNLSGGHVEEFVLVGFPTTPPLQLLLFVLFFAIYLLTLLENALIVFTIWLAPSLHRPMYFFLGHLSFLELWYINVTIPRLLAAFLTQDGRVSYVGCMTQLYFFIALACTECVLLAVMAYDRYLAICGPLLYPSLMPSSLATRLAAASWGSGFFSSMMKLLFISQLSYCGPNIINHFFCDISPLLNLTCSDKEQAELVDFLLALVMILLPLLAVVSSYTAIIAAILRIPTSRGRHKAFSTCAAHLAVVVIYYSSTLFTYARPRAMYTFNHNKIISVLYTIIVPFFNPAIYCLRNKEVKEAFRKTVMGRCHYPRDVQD
How it was run: as §1

OR6Q1 (Homo sapiens) = target: T18, OR6Q1 (Homo sapiens) (UniProt Q8NGQ2)
T18 sequence (whole entry): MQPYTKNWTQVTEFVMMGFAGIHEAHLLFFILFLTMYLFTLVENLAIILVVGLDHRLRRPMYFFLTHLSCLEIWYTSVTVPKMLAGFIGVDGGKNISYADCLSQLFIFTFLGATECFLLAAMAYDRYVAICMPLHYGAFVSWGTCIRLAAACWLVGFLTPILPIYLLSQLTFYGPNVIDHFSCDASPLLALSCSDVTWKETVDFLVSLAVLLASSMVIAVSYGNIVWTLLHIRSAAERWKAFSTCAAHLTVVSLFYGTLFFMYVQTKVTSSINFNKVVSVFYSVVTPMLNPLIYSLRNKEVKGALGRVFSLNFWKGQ
How it was run: as §1

Measured: odorant receptor agonist call;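 further: active if original authors judged signal statistically different from baseline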

CC1=C(O)C(=O)OC1C (stereo not drawn)
inactive: all assays above
